From ChEMBL document CHEMBL1140995, “Synthesis and biological evaluation of aminomethylphenol derivatives as inhibitors of the murine GABA transporters mGAT1-mGAT4” (Eur J Med Chem, 2008)

Tests used:
[1] = target: Sodium- and chloride-dependent GABA transporter 1 (Mus musculus, UniProt P31648); test: Inhibition of [3H]GABA uptake at mouse GAT1 expressed in HEK cells; type: cell-based, HEK293
GABA transporter 2 = target: T1, GABA transporter 2 (Mus musculus, UniProt P31651); test: Inhibition of [3H]GABA uptake at mouse GAT2 expressed in HEK cells; type: cell-based, HEK293
T1 sequence (P31651 whole entry): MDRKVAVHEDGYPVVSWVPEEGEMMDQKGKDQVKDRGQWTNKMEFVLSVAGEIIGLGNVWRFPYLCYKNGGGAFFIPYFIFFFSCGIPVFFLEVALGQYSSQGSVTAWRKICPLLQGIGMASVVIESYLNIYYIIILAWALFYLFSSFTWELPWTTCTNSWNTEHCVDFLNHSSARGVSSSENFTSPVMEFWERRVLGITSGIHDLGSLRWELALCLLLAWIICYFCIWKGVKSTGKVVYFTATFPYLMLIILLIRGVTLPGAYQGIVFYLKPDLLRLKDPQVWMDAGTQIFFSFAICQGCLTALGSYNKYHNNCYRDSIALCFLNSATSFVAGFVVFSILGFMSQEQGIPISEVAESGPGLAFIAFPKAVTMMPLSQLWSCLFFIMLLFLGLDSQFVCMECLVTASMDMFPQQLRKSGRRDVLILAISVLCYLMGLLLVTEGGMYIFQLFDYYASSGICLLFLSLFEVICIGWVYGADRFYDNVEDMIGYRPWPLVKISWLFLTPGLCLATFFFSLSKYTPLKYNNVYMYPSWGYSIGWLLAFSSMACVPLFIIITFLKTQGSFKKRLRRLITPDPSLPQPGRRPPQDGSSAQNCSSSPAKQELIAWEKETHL
Method in brief: (§1)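 Stable mGAT2-HEK cells were trypsinized, PBS-washed, and suspended in Krebs-Tris pH 7.2 at about 200,000 cells/well. Cells were preincubated 25 min at 37 °C with compound (1% DMSO), then exposed to 20 nM [³H]GABA plus 20 nM unlabeled GABA for 10 min.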

GABA transporter 3 = target: T2, GABA transporter 3 (Mus musculus, UniProt P31649); test: Inhibition of [3H]GABA uptake at mouse GAT3 expressed in HEK cells; type: cell-based, HEK293
T2 sequence (P31649 whole entry): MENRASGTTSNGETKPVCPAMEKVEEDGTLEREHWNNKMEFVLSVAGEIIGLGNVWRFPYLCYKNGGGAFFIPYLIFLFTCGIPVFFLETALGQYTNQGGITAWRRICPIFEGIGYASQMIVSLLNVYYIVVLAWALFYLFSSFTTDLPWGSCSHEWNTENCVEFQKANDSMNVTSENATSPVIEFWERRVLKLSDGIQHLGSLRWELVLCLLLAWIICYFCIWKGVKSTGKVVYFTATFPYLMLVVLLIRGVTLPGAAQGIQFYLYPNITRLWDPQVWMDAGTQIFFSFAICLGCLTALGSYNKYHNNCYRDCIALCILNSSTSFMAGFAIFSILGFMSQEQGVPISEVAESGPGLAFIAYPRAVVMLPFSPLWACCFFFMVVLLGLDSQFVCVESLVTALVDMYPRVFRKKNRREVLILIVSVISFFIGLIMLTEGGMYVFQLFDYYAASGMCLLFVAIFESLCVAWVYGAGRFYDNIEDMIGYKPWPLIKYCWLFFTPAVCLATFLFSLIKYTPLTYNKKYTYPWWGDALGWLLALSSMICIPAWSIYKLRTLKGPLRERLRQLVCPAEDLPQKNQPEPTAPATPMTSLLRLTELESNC

GABA transporter 4 = target: T3, GABA transporter 4 (Mus musculus, UniProt P31650); test: Inhibition of [3H]GABA uptake at mouse GAT4 expressed in HEK cells; type: cell-based, HEK293
T3 sequence (P31650 whole entry): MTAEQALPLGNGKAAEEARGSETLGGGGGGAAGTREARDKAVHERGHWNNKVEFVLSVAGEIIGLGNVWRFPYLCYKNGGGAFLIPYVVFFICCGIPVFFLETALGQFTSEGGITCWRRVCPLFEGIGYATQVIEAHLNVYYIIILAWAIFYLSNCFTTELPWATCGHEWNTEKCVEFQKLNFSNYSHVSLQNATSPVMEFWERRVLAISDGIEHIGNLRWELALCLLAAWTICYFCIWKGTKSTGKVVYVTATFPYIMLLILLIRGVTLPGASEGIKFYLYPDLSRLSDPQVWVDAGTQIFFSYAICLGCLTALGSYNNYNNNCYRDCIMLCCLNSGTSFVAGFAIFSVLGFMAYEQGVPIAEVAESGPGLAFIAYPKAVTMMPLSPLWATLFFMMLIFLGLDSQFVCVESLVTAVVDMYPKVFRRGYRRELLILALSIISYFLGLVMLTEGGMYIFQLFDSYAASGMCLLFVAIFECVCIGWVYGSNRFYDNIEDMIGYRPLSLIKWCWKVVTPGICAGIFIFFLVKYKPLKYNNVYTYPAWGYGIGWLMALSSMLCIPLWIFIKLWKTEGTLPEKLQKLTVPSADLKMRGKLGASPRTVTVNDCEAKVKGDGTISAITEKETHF

[2] = target: T4, GABA transporter 2 (Mus musculus) (UniProt P31651); test: Inhibition of [3H]GABA uptake at mouse GAT2 expressed in HEK cells assessed as remaining [3H]GABA uptake at 100 uM relative to control; type: cell-based; details: HEK293; method in brief: as §1
T4 sequence (whole entry): T1 sequence (P31651 whole entry)

[3] = target: T5, GABA transporter 4 (Mus musculus) (UniProt P31650); test: Inhibition of [3H]GABA uptake at mouse GAT4 expressed in HEK cells assessed as remaining [3H]GABA uptake at 100 uM relative to control; type: cell-based; details: HEK293
T5 sequence (whole entry): T3 sequence (P31650 whole entry)
Method in brief: (§2)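 Stably transfected HEK cells were trypsinized, washed in PBS, and resuspended in Krebs-Tris buffer pH 7.2 at about 100,000 cells/well. They were pre-equilibrated 25 min at 37 °C with compound in 1% DMSO, then given 8 nM [³H]GABA plus 32 nM unlabeled GABA for 4 min.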

[4] = target: T6, GABA transporter 3 (Mus musculus) (UniProt P31649); test: Inhibition of [3H]GABA uptake at mouse GAT3 expressed in HEK cells assessed as remaining [3H]GABA uptake at 100 uM relative to control; type: cell-based; details: HEK293; method in brief: as §2
T6 sequence (whole entry): T2 sequence (P31649 whole entry)

[5] = target: Sodium- and chloride-dependent GABA transporter 1 (Mus musculus) (UniProt P31648); test: Inhibition of [3H]GABA uptake at mouse GAT1 expressed in HEK cells assessed as remaining [3H]GABA uptake at 100 uM relative to control; type: cell-based; details: HEK293; method in brief: as §2

| SMILES | IC50 [1] | IC50 (GABA transporter 2) | IC50 (GABA transporter 3; read-out: pIC50 (converted)) | IC50 (GABA transporter 4) | IC50 (GABA transporter 3; read-out: IC50) | Activity [2] | Activity [3] | Activity [4] | Activity [5] |
| --- | --- | --- | --- | --- | --- | --- | --- | --- | --- |
| COc1ccc(CNCCC=C(c2ccccc2)c2ccccc2)cc1O | 18.6 µM | 19.5 µM | 12 µM | 22.9 µM | – | – | – | – | – |
| Oc1ccccc1CNCCC(c1ccccc1)c1ccccc1 | 52.5 µM | 18.2 µM | 24.5 µM | 25.1 µM | – | – | – | – | – |
| O=C(O)C1=CCCNC1 [GUVACINE] | 13.5 µM | 490 µM | 25.7 µM | 25.7 µM | – | – | – | – | – |
| CCCCCCCCCCCCNCc1cccc(O)c1 | 20.9 µM | 15.1 µM | 5.62 µM | 25.1 µM | – | – | – | – | – |
| O=C(O)C1=CCCN(CCON=C(c2ccccc2)c2ccccc2)C1 | 0.148 µM | 631 µM | 240 µM | 851 µM | – | – | – | – | – |
| COc1ccc(C(OCCNCc2ccc(F)c(O)c2F)(c2ccc(OC)cc2)c2ccc(OC)cc2)cc1 | 85.1 µM | – | – | – | 10.2 µM | 54% | 82% | – | – |
| Oc1cccc(CNCCC(c2ccccc2)c2ccccc2)c1 | 87.1 µM | 47.9 µM | 38 µM | 50.1 µM | – | – | – | – | – |
| Oc1cccc(CNCCC=C(c2ccccc2)c2ccccc2)c1 | 28.8 µM | 17.8 µM | 7.94 µM | 20.9 µM | – | – | – | – | – |
| COc1ccc(C(OCCNCc2ccccc2O)(c2ccc(OC)cc2)c2ccc(OC)cc2)cc1 | 26.9 µM | 11.7 µM | 8.32 µM | 16.2 µM | – | – | – | – | – |
| O=C(O)C1CCCN(CCC=C(c2ccccc2)c2ccccc2)C1 (configuration not stated) | 0.692 µM | 372 µM | 195 µM | 275 µM | – | – | – | – | – |
| Cc1ccsc1C(=CCCN1CCC[C@@H](C(=O)O)C1)c1sccc1C [TIAGABINE] | 0.132 µM | – | – | – | – | 52% | 73% | 64% | – |
| COc1ccc(C(OCCNCc2cc(F)c(O)c(F)c2)(c2ccc(OC)cc2)c2ccc(OC)cc2)cc1 | – | – | – | – | – | 64% | 67% | 51% | 59% |
| CCCCCCCCCCCCNCc1ccccc1O | 58.9 µM | 28.8 µM | 18.6 µM | 63.1 µM | – | – | – | – | – |
| Oc1ccccc1CNCCC=C(c1ccccc1)c1ccccc1 | 33.1 µM | 14.5 µM | 7.76 µM | 14.8 µM | – | – | – | – | – |
| COc1ccc(C(OCCN2CCC[C@H](C(=O)O)C2)(c2ccc(OC)cc2)c2ccc(OC)cc2)cc1 | – | – | – | – | – | 56% | – | – | – |
| Oc1c(F)cc(CNCCC=C(c2ccccc2)c2ccccc2)cc1F | – | – | – | – | – | 82% | 76% | 66% | 70% |
| CCCCCCCCCCCCNCc1ccc(OC)c(O)c1 | 12.3 µM | 12.6 µM | 2.69 µM | 8.71 µM | – | – | – | – | – |
| COc1ccc(C(OCCNCc2c(F)cc(F)c(O)c2F)(c2ccc(OC)cc2)c2ccc(OC)cc2)cc1 | – | – | – | – | – | 89% | 64% | 56% | 87% |
| COc1ccc(C(OCCNCc2ccc(OC)c(O)c2)(c2ccc(OC)cc2)c2ccc(OC)cc2)cc1 | 25.7 µM | 20.9 µM | 8.91 µM | 14.5 µM | – | – | – | – | – |
| COc1ccc(C(OCCNCc2cccc(O)c2)(c2ccc(OC)cc2)c2ccc(OC)cc2)cc1 | 43.7 µM | 12.9 µM | 9.55 µM | 7.76 µM | – | – | – | – | – |
